Assay results from ChEMBL document CHEMBL1148440, “4-(tetralin-1-yl)- and 4-(naphthalen-1-yl)alkyl derivatives of 1-cyclohexylpiperazine as sigma receptor ligands with agonist sigma2 activity” (J Med Chem, 2004).

Columns and labels:
[1] = target: T1, Serotonin 3 (5-HT3) receptor (Rattus norvegicus, UniProt P35563+Q9JJ16); experiment: In vitro binding affinity at serotonin 5-hydroxytryptamine 3 receptor in rat cortex by [3H]granisetron displacement.
T1 sequence (P35563 whole entry): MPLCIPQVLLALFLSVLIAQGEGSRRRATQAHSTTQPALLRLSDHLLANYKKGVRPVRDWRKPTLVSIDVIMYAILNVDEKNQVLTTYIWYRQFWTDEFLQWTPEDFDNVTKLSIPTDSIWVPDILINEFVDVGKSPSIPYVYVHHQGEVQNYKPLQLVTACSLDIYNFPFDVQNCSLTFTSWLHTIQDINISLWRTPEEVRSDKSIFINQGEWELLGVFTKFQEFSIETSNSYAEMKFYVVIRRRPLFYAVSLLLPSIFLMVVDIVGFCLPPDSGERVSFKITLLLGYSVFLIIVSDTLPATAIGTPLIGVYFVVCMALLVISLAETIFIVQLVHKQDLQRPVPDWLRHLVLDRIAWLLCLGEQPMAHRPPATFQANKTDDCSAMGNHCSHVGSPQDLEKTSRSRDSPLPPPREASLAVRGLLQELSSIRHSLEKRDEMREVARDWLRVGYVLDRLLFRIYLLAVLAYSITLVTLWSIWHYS
T1 sequence (Q9JJ16 whole entry): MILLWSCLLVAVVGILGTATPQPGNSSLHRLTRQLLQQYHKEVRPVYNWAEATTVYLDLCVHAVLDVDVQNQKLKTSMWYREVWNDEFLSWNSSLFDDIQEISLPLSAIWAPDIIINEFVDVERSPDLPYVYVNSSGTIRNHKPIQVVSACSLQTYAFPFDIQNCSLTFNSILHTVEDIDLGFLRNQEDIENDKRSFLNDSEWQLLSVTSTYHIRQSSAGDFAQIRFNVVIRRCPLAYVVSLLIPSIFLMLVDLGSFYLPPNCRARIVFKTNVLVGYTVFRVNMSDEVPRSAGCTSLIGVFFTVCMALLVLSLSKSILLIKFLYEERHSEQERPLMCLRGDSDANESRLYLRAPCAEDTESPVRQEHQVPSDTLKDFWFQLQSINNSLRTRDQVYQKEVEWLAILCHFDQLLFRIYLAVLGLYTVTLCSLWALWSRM
Procedure, shortened: (§1)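 Competition binding was run with radioligand displacement: [3H]spiroperidol for D2-like, [3H]prazosin for α1 and [3H]granisetron for 5-HT3. D2 values are the mean of three independent experiments.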

[2] = target: T2, Adrenergic receptor alpha-1 (Rattus norvegicus, UniProt P15823+P23944+P43140); experiment: In vitro binding affinity at alpha-1 adrenergic receptor in rat cortex by [3H]prazosin displacement.; procedure, shortened: as §1
T2 sequence (P15823 whole entry): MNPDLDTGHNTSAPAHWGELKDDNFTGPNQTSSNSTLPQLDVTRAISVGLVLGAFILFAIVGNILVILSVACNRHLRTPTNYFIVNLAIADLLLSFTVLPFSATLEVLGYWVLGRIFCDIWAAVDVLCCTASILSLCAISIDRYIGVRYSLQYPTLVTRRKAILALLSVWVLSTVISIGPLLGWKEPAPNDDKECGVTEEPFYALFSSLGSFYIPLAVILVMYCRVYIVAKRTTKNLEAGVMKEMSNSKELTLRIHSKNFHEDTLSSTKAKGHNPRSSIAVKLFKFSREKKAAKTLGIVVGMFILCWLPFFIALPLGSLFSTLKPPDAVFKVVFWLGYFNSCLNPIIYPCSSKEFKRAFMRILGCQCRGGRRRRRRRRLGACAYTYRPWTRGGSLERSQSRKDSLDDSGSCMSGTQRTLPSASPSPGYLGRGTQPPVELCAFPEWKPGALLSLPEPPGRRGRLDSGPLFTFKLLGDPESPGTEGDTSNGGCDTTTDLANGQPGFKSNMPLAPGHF
T2 sequence (P23944 whole entry): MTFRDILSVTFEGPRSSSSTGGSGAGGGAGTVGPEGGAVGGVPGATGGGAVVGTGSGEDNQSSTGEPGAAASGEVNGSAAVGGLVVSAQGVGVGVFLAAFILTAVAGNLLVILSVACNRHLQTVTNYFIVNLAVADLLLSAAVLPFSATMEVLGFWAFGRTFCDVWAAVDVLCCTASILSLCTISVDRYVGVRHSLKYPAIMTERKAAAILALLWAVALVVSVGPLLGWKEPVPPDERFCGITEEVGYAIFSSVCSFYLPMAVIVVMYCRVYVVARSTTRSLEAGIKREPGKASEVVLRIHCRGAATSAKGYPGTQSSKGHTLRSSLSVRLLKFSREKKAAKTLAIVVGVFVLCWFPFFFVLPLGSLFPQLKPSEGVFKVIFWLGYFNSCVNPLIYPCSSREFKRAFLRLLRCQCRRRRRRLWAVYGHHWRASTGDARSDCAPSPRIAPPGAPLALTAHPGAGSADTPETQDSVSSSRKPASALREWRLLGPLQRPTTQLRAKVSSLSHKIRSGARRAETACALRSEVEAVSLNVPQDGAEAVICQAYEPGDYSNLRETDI
T2 sequence (P43140 whole entry): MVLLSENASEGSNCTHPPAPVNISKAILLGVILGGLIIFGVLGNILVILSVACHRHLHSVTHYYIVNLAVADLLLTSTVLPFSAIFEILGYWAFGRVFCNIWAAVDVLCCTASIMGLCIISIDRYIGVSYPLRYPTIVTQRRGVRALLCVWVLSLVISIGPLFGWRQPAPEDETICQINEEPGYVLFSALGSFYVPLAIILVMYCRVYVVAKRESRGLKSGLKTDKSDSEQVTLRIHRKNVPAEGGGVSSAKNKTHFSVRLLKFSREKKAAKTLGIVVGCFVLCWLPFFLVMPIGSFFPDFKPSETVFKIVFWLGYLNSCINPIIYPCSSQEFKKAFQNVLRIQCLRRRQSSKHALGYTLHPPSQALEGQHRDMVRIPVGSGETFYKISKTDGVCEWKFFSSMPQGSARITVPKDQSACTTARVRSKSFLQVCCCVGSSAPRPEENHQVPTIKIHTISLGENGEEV

Cavia porcellus [3] = species on record: Cavia porcellus; experiment: Inhibition of electrically stimulated contractions of the isolated guinea pig badder.; format: functional
Sigma 2 receptor [4] = experiment: In vitro binding affinity at opioid sigma-2 receptor in rat liver membranes by [3H]-DTG displacement in the presence of 1 uM (+)-pentazocine.; format: cell membranes, Membrane
D(2) dopamine receptor = D(2) dopamine receptor (Rattus norvegicus, UniProt P61169); experiment: In vitro binding affinity at Dopamine receptor D2 in rat striatum by [3H]spiroperidol displacement.; format: tissue-based; procedure, shortened: as §1
Sequence of D(2) dopamine receptor (P61169 whole entry): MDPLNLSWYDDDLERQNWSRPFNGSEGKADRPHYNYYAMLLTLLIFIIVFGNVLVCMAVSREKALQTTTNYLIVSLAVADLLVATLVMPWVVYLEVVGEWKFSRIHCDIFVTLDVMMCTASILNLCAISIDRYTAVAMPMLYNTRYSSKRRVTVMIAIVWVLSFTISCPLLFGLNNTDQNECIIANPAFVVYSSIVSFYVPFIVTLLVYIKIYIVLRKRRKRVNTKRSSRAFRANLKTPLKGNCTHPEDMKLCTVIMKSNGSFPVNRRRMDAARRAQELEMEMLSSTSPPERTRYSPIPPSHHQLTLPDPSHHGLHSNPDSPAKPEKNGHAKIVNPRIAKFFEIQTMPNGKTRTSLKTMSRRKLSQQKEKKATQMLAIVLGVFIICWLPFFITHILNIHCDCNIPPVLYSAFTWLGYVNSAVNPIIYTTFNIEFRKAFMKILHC

[5] = target: Sigma non-opioid intracellular receptor 1 (Homo sapiens) (UniProt Q99720); experiment: Binding affinity ratio of sigma 1 receptor to that of sigma 2 receptor
Sequence of Sigma non-opioid intracellular receptor 1 (Homo sapiens) (Q99720 whole entry): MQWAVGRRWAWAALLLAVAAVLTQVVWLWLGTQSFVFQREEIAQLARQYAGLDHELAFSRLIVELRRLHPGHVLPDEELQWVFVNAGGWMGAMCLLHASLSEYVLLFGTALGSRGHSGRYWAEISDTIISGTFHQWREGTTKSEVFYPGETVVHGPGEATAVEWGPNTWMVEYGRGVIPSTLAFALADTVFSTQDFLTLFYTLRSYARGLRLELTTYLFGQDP
Procedure, shortened: (§2)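 Sigma-1 binding used guinea pig brain membranes without cerebellum with (+)-[3H]pentazocine. […] IC50 came from 6–9 drug concentrations in two or three experiments with duplicate samples, then converted to apparent Ki. Ratios are computed from these Ki values.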

[6] = target: Sigma non-opioid intracellular receptor 1 (Homo sapiens) (UniProt Q99720); experiment: Binding affinity ratio of sigma 2 receptor to that of sigma 1 receptor; procedure, shortened: as §2
Sigma 2 receptor [7] = experiment: In vitro binding affinity at opioid sigma-2 receptor in rat liver membranes by [3H]DTG displacement in the presence of 1 uM (+)-pentazocine.; format: cell membranes, Membrane
Cavia porcellus [8] = species on record: Cavia porcellus; experiment: Inhibition of electrically stimulated contractions of the isolated guinea pig badder at 30 uM.; format: functional

| SMILES | Ki [1] [µM] | Ki [2] [µM] | EC50 (Cavia porcellus [3]) [µM] | Ki (Sigma 2 receptor [4]) [µM] | Ki (D(2) dopamine receptor) [µM] | Ratio [5] | Ratio [6] | Ki (Sigma 2 receptor [7]) [µM] | inhibition at 30 µM (Cavia porcellus [8]) [%] |
| --- | --- | --- | --- | --- | --- | --- | --- | --- | --- |
| COc1cccc2c1CCCC2CN1CCN(C2CCCCC2)CC1 (stereo unspecified) | > 0.7 | > 7.5 | 11.5 | 0.0164 | 4.26 | – | 53 | – | – |
| COc1cccc2c1CCC[C@H]2CCCN1CCN(C2CCCCC2)CC1 | > 0.7 | > 7.5 | 1.75 | 0.00865 | – | – | – | – | – |
| COc1cccc2c1CCCC2CCCCCCN1CCN(C2CCCCC2)CC1 (stereo unspecified) | > 0.7 | > 7.5 | 25.3 | 0.103 | 3.48 | – | 34 | – | – |
| COc1ccc2c(c1)CCCC2CCCN1CCN(C2CCCCC2)CC1 (stereo unspecified) | > 0.7 | > 7.5 | – | 0.00542 | – | – | 15 | – | – |
| Cc1ccccc1NC(=N)Nc1ccccc1C [DITOLYLGUANIDINE] | – | – | 6.9 | – | – | – | – | – | – |
| c1ccc2c(c1)CCCC2CCCCN1CCN(C2CCCCC2)CC1 (stereo unspecified) | > 0.7 | > 7.5 | – | 0.0146 | – | – | – | – | – |
| COc1cccc2c1CCCC2CCCCN1CCN(C2CCCCC2)CC1 (stereo unspecified) | > 0.7 | > 7.5 | 9.94 | 0.00358 | 3.67 | – | – | – | – |
| COc1cccc2c1CCCC2CCN1CCN(C2CCCCC2)CC1 (stereo unspecified) | > 0.7 | > 7.5 | 16.1 | 0.0211 | 1.62 | – | 13 | – | – |
| COc1cccc2c1CCCC2N1CCN(C2CCCCC2)CC1 (stereo unspecified) | > 0.7 | > 7.5 | 6.97 | – | 1.16 | – | 20 | 0.0079 | – |
| COc1ccc2c(c1)C(CCCN1CCN(C3CCCCC3)CC1)CCC2 (stereo unspecified) | > 0.7 | > 7.5 | – | 0.00122 | 0.479 | 7.4 | – | – | – |
| c1ccc(CCN2CCCCC2)cc1 | > 0.7 | > 7.5 | – | 0.194 | – | 1.6 | – | – | 41 |
| COc1cccc2c(CCCN3CCN(C4CCCCC4)CC3)cccc12 | > 0.7 | > 7.5 | – | 0.00924 | – | – | – | – | – |
| c1ccc2c(CCCCCN3CCN(C4CCCCC4)CC3)cccc2c1 | – | – | 2.95 | 0.00057 | – | 4.2 | – | – | – |

Second part, led by results:

| Ki [1] [µM] | Ki [2] [µM] | EC50 (Cavia porcellus [3]) [µM] | Ki (Sigma 2 receptor [4]) [µM] | Ki (D(2) dopamine receptor) [µM] | Ratio [5] | Ratio [6] | Ki (Sigma 2 receptor [7]) [µM] | SMILES | inhibition at 30 µM (Cavia porcellus [8]) [%] |
| --- | --- | --- | --- | --- | --- | --- | --- | --- | --- |
| > 0.7 | > 7.5 | 1.5 | 0.00209 | – | – | – | – | COc1cccc2c1CCC[C@@H]2CCCN1CCN(C2CCCCC2)CC1 | – |
| > 0.7 | > 7.5 | 4.9 | 0.00035 | 2.45 | 4.3 | – | – | COc1cccc2c1CCCC2CCCCCN1CCN(C2CCCCC2)CC1 (stereo unspecified) | – |
| > 0.7 | > 7.5 | – | 0.00266 | – | – | – | – | Oc1cccc2c1CCCC2CCCN1CCN(C2CCCCC2)CC1 (stereo unspecified) | – |
| > 0.7 | > 7.5 | 2.62 | 0.00034 | 0.604 | – | – | – | COc1cccc2c1CCCC2CCCN1CCN(C2CCCCC2)CC1 (stereo unspecified) | – |
| > 0.7 | > 7.5 | 1.82 | 0.00069 | – | 3.1 | – | – | c1ccc2c(CCCN3CCN(C4CCCCC4)CC3)cccc2c1 | – |
| > 0.7 | > 7.5 | – | 0.00068 | – | – | 1.1 | – | c1ccc2c(c1)CCCC2CCCN1CCN(C2CCCCC2)CC1 (stereo unspecified) | – |
| > 0.7 | > 7.5 | – | 0.0305 | – | – | 139 | – | c1ccc2c(CCCCN3CCN(C4CCCCC4)CC3)cccc2c1 | – |
| > 0.7 | > 7.5 | – | 0.00112 | – | – | 1.6 | – | Oc1ccc2c(c1)CCCC2CCCN1CCN(C2CCCCC2)CC1 (stereo unspecified) | – |
| > 0.7 | > 7.5 | – | 0.00785 | – | – | 5.4 | – | c1ccc2c(c1)CCCC2CCCCCN1CCN(C2CCCCC2)CC1 (stereo unspecified) | – |
